Measurements taken from publication PMC3983694 (Journal of the American Chemical Society, 2013).
Values joined by “and” are separate entries in the source; they are usually repeats but may differ in a detail not shown here. Identical values can stand only once. Like-named read-outs stand apart in the source and are kept apart here. Marks after values point to notes of the source that are not given here.

How the values were obtained:
[1] = Cu; type: binding; details: for pCu = −log [Cu(I)aq]: 10 μM ligand and 1 μM Cu(I), pH 7.0, I = 0.1; for logβ2’ (apparent, 2:1 Cu(I) complex): pH 7.0 (0.1 M KClO4); for logβ2 of the 2:1 Cu(I) complex: recommended cumulative average, aqueous solution 25°C
[2] = cited from earlier work
[3] = Protonation constants by potentiometric or spectrophotometric titration; type: physicochemical; details: aqueous solution, 25°C, 0.1 M KCl; concentration constants based on p[H]
In short: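 The glass electrode was calibrated by titrating 5 mM HCl in 0.1 M KCl with standardized 0.1 M KOH (25°C, Gran's method); constants are on p[H], not activity. Ligand (1 or 5 mM, 0.1 M KCl, 25°C; basic sites pre-protonated with ≥1 equiv HCl where needed) was titrated stepwise with 0.1 M KOH and fitted by non-linear least squares. Values are from three independent titrations as standard deviation of the mean. Adding 0.11 gives mixed-mode constants.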

[4] = Aqueous solubility of neutral ligand; type: physicochemical
[5] = Cyclic voltammetry of the ligand-bound Cu; type: physicochemical; details: pH 5.0, 10 mM PIPBS, 0.1 M KClO4, Cu(II/I) complex
In short: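 Cyclic voltammetry was run under argon in 10 mM PIPBS pH 5 with 0.1 M KClO4 electrolyte. Half-wave potentials were referenced to ferrocenium (0.40 vs. SHE) or ferroin.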

[6] = cited from earlier work; remark: listed apart in the source
[7] = Cu; type: binding; details: 1:1 Cu(II) complex, aqueous solution, 25°C, I = 0.1
[8] = 1:1 Cu(II) complex, Damu et al.; cited from earlier work
[9] = spectrophotometric competition titration with MCL-1

O=C(O)c1cc(-c2cc(C(=O)O)c3ccccc3n2)nc2ccccc12 [BCA, 2,2′-bicinchoninic acid]
pCu = −log [Cu(I)aq] [1]: 13.5
logβ2 Cu(I) ([1]; competition titration with PEMEA): 17.63±0.05
logβ2’ (apparent, 2:1 Cu(I) complex) [1]: 17.7 ^e
logβ2 of the 2:1 Cu(I) complex [1]: 17.66(3) ^d
logβ2 Cu(I) [1, 9]: 17.67±0.03
protonation constant ([2]; 0.2 M ionic strength): 3.74±0.04
logKH1 [3]: 3.80(2)
solubility in aqueous solution [4]: not soluble at millimolar concentrations

Cc1cc(-c2ccc(S(=O)(=O)O)cc2)c2ccc3c(-c4ccc(S(=O)(=O)O)cc4)cc(C)nc3c2n1 [BCS, bathocuproine disulfonate]
E^f vs. SHE (half-wave potential) [5]: 0.626 V and 0.626(1) V
pCu = −log [Cu(I)aq] [1]: 16.6
logβ2 Cu(I) ([1]; from half-wave potential and Cu(II) logβ2 via Equation (1)): 20.81±0.08
logβ2’ (apparent, 2:1 Cu(I) complex) [1]: 20.8 ^e
logβ2 of the 2:1 Cu(I) complex [1]: 20.81(2) ^d
logβ2 Cu(I) [1, 9]: 20.80±0.03
logβ2 Cu(I) ([6]; previously reported): 19.9
protonation constant ([2]; previously reported): 5.7
logKH1 [3]: 5.70(2)

OCCN(CCO)Cc1ccccn1 [DHEAMP, N,N-bis(2-hydroxyethyl)-N-(2-pyridylmethyl)amine]
protonation constant ([2]; lit.): 6.92±0.01
log KCu(II)L [7]: 9.21±0.02
logKCu(II)L [8]: 9.2±0.1

CCSCCN(CCSCC)CCSCC [TEMEA]
protonation constant ([2]; aqueous solution): 8.32
protonation constant ([2]; extrapolated from data acquired in 80% water-methanol): 7.1

CSCCN(CCSC)CCSC [TMMEA, tris(2-methylthioethyl)amine]
protonation constant ([2]; aqueous solution): 8.36

C1CSCCCSCCCSCCCSC1 [[16]aneS4]
logKCu(I)L [6]: 12.0

CC#N [acetonitrile]
logβ1 Cu(I) ([6]; kinetic method): 2.63
logβ2 Cu(I) ([6]; kinetic method): 4.02
logβ3 Cu(I) ([6]; kinetic method): 4.29
